According to PubChem BioAssay:
Results filed as inconclusive are left out.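 Rule for the calls, unless noted: active = cell viability at or below a set limit in both duplicate runs, the limit being the all-compound median minus 4 SD (cut at about 23% in these data, passing the limit was not always enough); inconclusive = no clear call, values can overlap the other calls; inactive = the rest.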

Tests used:
[1] = OD615 S. cerevisiae growth inhibition, permissive medium, pilot counter-assay, permissive growth control for S. cerevisiae lifespan shortening project (AID 705;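 active = growth inhibition above 25% in both replicates, a cutoff set 3 SD above the mean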); conditions: OD615, 24 h, at 10 µM, active compounds read high
In short: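 Timing: 24 h exposure, 30 °C / Material: Saccharomyces cerevisiae strain carrying genetically modified DeaD replicative-lifespan system / Signal: OD at 615 nm / Compound: 10 µM single dose, 0.25% DMSO / Medium: SC raffinose/galactose permissive medium / Evaluation: reduction in yeast growth (OD615)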

[2] = Restrictive medium S. cerevisiae growth inhibition, OD615, pilot screen of yeast lifespan reduction project, restrictive growth control (AID 706;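 active = growth inhibition above a set limit, 3 SD over mean compound inhibition, in both replicates, cut at about 43% in these data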;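 note: modified DeaD lifespan yeast strain shifted to restrictive glucose medium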); conditions: OD615, 48 h, at 10 µM, active compounds read high
In short: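 System: Engineered S. cerevisiae DeaD strain | Detection: OD615 | Buffer or medium: CSMM-D glucose medium | Doses: 10 µM compound, 0.25% DMSO | Timing: 4 h pre-growth plus 48 h compound exposure, 30 °C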

[3] = viability gain of MRP-1-high H69AR cells under doxorubicin, pilot screen, MRP-1 activator project, CellTiter-Glo, duplicate (AID 807;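 active = viability increase at or above a cutoff of the median across tested compounds plus 3 SD, cut at about 8.5% in these data, passing the limit was not always enough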;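 note: compound pretreatment 18-22 h then 72 h combined with doxorubicin; 0% = doxorubicin alone and 100% = vehicle without doxorubicin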); conditions: H69AR viability with doxorubicin, CellTiter-Glo luminescence; at 10 µM; active compounds read high
[4] = growth suppression of beta-catenin knockout HCT116, pilot screen, human colon tumor cells (AID 823); conditions: CellTiter-Glo, 60 h, at 10 µM, active compounds read low;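 note: 0% = wells killed by 20 µM Hyamine and 100% = untreated DMSO cell wells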
[5] = growth suppression of PTEN-deleted HCT116, pilot screen, cell-based, HCT116 clonal line, CellTiter-Glo (AID 824;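 active = viability at or below 27.92% in each of two runs, the all-compound median minus 4 SD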;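 note: 0% = 20 µM Hyamine control and 100% = vehicle cell control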); conditions: 60 h, at 10 µM, active compounds read low
[6] = inhibitors of the yeast RAM network, pilot screen, dse1pr::URA3 reporter, 5-FOA selection (AID 869;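 active = inhibition over a set limit, the all-compound mean plus 3 SD, in both replicate runs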;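 note: 0% = DMSO wells with no growth and 100% = 10 µM 1-NA-PP1 with full growth; RAM network block rescues cells from 5-FOA so hits raise OD615 growth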); conditions: S. cerevisiae dse1pr::URA3 5-FOA growth, OD615, 2 d; at 10 µM; active compounds read high; strain carries analog-sensitive mutant Cbk1 kinase
[7] = RAM signaling pathway blockade in yeast – S. cerevisiae, Pdr1DBD-CYC8 efflux-inhibited sensitized strain, primary screen (AID 1298;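 active = RAM network inhibition above 8.4% in each of two replicates, 3 SD over the compound average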;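 note: 0% = DMSO untreated cells without growth and 100% = 10 µM 1-NA-PP1 full growth; higher means more yeast growth rescued from 5-FOA killing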); conditions: S. cerevisiae cbk1-as DSE1-URA3 strain, 5-FOA growth OD615, 2 d; at 50 µM; active compounds read high

CC1CCCC(C)N1CCCNC(=O)Cn1cc2c(n1)CCCC2 (stereo not drawn)
inactive: growth inhibition [1] 9.32% | growth inhibition [2] 6.46% | viability increase [3] -1.41% | viability [4] 95.7% | viability [5] 92.5% | inhibition [6] -0.06% | RAM network inhibition [7] 6.61%

Cc1cccc(NC(=O)CCNS(=O)(=O)c2cccc3nsnc23)c1
inactive: growth inhibition [1] -7.62% | growth inhibition [2] -12.6% | viability increase [3] -2.32% | viability [4] 94.5% | viability [5] 90.7% | inhibition [6] 1.34% | RAM network inhibition [7] 1.66%

COc1ccc(NC(=O)N(Cc2cccnc2)Cc2ccccc2Cl)c(OC)c1
inactive: growth inhibition [1] 0.09% | growth inhibition [2] -1.88% | viability increase [3] -3.53% | viability [4] 91.2% | viability [5] 93.9% | inhibition [6] 1.02% | RAM network inhibition [7] -0.05%

CC(C)NC(=O)c1cc2c(-c3ccc(Cl)cc3)nn(C)c2s1
inactive: growth inhibition [1] -10.4% | growth inhibition [2] 3.42% | viability increase [3] -6.18% | viability [4] 74.5% | viability [5] 76.8% | inhibition [6] 3.84% | RAM network inhibition [7] 4.3%

Cc1ccccc1-c1nnc(SCC(=O)Nc2ccc3c(c2)OCCO3)n1N
inactive: growth inhibition [1] -1.12% | growth inhibition [2] 10.1% | viability increase [3] -2.18% | viability [4] 96.7% | viability [5] 91.7% | inhibition [6] 0.6% | RAM network inhibition [7] -0.27%

O=C(NCc1ccc(F)cc1)C1CCC(=O)N1CCc1ccccc1 (stereo not drawn)
inactive: growth inhibition [1] -5.54% | growth inhibition [2] 7.93% | viability increase [3] -0.77% | viability [4] 96.4% | viability [5] 93.2% | inhibition [6] 0.22% | RAM network inhibition [7] -1.59%

Cn1c(C(=O)NCCN2CCc3ccccc3C2)cc2c(=O)n(C)c3ccccc3c21
inactive: growth inhibition [1] -2.54% | growth inhibition [2] 4.4% | viability increase [3] -4.36% | viability [4] 70.4% | viability [5] 72.5% | inhibition [6] 2.96% | RAM network inhibition [7] 1.02%

O=C(CCn1c(=O)oc2ccccc21)Nc1cccc(Cl)c1
inactive: growth inhibition [1] -14.4% | growth inhibition [2] -11% | viability increase [3] 0.42% | viability [4] 92.8% | viability [5] 96.4% | inhibition [6] 2.17% | RAM network inhibition [7] 2.21%

O=C(NCCc1ccc(Cl)cc1)C1CC(=O)N(C2CCCCC2)C1 (stereo not drawn)
inactive: growth inhibition [1] -4.04% | growth inhibition [2] -5.98% | viability increase [3] -0.99% | viability [4] 94.6% | viability [5] 101% | inhibition [6] 1.06% | RAM network inhibition [7] 0.58%

Cc1ccc(C)c(C(=O)N(Cc2nc(-c3ccc(Cl)cc3)no2)C(C)C)c1
inactive: growth inhibition [1] -8.99% | growth inhibition [2] -16.6% | viability increase [3] -0.54% | viability [4] 56.5% | viability [5] 62.6% | inhibition [6] 1.21% | RAM network inhibition [7] 4.04%

Oc1c(/C=N/c2ncn[nH]2)ccc2ccccc12
inactive: growth inhibition [1] -9.29% | growth inhibition [2] -4.74% | viability increase [3] -0.29% | viability [4] 98.3% | viability [5] 101% | inhibition [6] -0.085% | RAM network inhibition [7] -1.12%

CCCCn1ccc(=O)c2c(C(F)(F)F)nccc21
inactive: growth inhibition [1] -6.65% | growth inhibition [2] -11.4% | viability increase [3] -3.12% | viability [4] 87.8% | viability [5] 84.4% | inhibition [6] 1.19% | RAM network inhibition [7] -0.41%

Clc1ccc(Cc2nnc(-c3ccccc3Br)o2)cc1
inactive: growth inhibition [1] 1.55% | growth inhibition [2] -0.37% | viability increase [3] 4.88% | viability [4] 101% | viability [5] 91.3% | inhibition [6] -0.5% | RAM network inhibition [7] 3.39%

O=C(NCCCN1CCC(Cc2ccccc2)CC1)C1CC(=O)N(C2CCCC2)C1 (stereo not drawn)
inactive: growth inhibition [1] 1.72% | growth inhibition [2] -13.9% | viability increase [3] -2.03% | viability [4] 88.5% | viability [5] 83.7% | inhibition [6] -0.05% | RAM network inhibition [7] 2.13%

Cc1cc(C(C)(C)C)ccc1OCCN(C)C
inactive: growth inhibition [1] -2.25% | growth inhibition [2] -9.14% | viability increase [3] 0.25% | viability [4] 94.2% | viability [5] 94.9% | inhibition [6] 1.58% | RAM network inhibition [7] 2.2%

O=C(OCCNc1ncc(C(F)(F)F)cc1Cl)c1ccc(S(=O)(=O)N2CCOCC2)cc1
inactive: growth inhibition [1] -5% | growth inhibition [2] -18.4% | viability increase [3] -2.03% | viability [4] 88.8% | viability [5] 97.9% | inhibition [6] 1.17% | RAM network inhibition [7] 9.46%

COc1ccc(C2C(C(=O)NCc3ccccn3)c3ccccc3C(=O)N2C)cc1OC (stereo not drawn)
inactive: growth inhibition [1] -4.72% | growth inhibition [2] -0.835% | viability increase [3] -0.8% | viability [4] 101% | viability [5] 101% | inhibition [6] 1.01% | RAM network inhibition [7] 0.74%

CCOC(=O)Cc1csc(NC(=O)CN(C)S(=O)(=O)c2cccc3cccnc23)n1
inactive: growth inhibition [1] -11.1% | growth inhibition [2] -7.54% | viability increase [3] -4.61% | viability [4] 93.5% | viability [5] 81.7% | inhibition [6] 1.14% | RAM network inhibition [7] 4.44%

CCOc1ccccc1C1CC(c2ccccc2)Nc2nc(N)nn21 (stereo not drawn)
inactive: growth inhibition [1] -1.36% | growth inhibition [2] 8.93% | viability increase [3] -1.31% | viability [4] 97.2% | viability [5] 88.2% | inhibition [6] 2.27% | RAM network inhibition [7] 2.72%

CC(=O)Nc1ccc(S(=O)(=O)N2CCN(c3ccc(C)c(Cl)c3)CC2)cc1
inactive: growth inhibition [1] -14.6% | growth inhibition [2] 6.34% | viability increase [3] 0.47% | viability [4] 98.3% | viability [5] 85.4% | inhibition [6] 1.71% | RAM network inhibition [7] 1.14%

COC(=O)c1ccc(CSc2ncn[nH]2)o1
inactive: growth inhibition [1] -2.62% | growth inhibition [2] 3.27% | viability increase [3] 0.51% | viability [4] 94.7% | viability [5] 97.5% | inhibition [6] 0.395% | RAM network inhibition [7] 3.38%

CCN1CCN(Cc2ccc(NC(=O)Nc3ccccc3OC)cc2)CC1
inactive: growth inhibition [1] -1.11% | growth inhibition [2] 4.37% | viability increase [3] 0.28% | viability [4] 108% | viability [5] 105% | inhibition [6] 0.235% | RAM network inhibition [7] 2.68%

CC(=O)c1coc2ccc(OCCN3CCCCC3)cc12
inactive: growth inhibition [1] -8.68% | growth inhibition [2] -18.4% | viability increase [3] -3.83% | viability [4] 85.2% | viability [5] 85.8% | inhibition [6] 0.64% | RAM network inhibition [7] 2.59%

Cc1onc(-c2ccccc2Cl)c1C(=O)NC1CCS(=O)(=O)C1 (stereo not drawn)
inactive: growth inhibition [1] -10% | growth inhibition [2] 1.32% | viability increase [3] 1.32% | viability [4] 103% | viability [5] 106% | inhibition [6] 2.96% | RAM network inhibition [7] 3.02%
